Measured values as given in ChEMBL document CHEMBL1158515, “Novel selective thiazoleacetic acids as CRTH2 antagonists developed from in silico derived hits. Part 1” (Bioorg Med Chem Lett, 2010).

Key:
[1] = target: T1, Prostaglandin D2 receptor 2 (Homo sapiens, UniProt Q9Y5Y4); assay: Displacement of[3H]PGD2 from human CRTH2 receptor expressed in african green monkey COS7 cells; type: cell-based, COS-7
T1 sequence (Q9Y5Y4 whole entry): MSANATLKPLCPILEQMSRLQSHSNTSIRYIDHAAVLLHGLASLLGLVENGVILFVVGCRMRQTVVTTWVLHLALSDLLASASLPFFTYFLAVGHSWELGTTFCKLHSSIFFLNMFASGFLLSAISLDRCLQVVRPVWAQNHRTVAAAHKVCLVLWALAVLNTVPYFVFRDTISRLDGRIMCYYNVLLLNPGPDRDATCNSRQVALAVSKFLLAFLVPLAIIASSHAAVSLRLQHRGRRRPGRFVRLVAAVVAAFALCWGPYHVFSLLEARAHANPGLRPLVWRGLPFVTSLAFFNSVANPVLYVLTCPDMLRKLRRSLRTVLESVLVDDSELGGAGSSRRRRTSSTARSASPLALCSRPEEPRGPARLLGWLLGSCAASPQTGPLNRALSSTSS
Outline: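 Equilibrium competition binding against [³H]PGD₂ on stably transfected COS7 cells expressing human CRTH2. Nonspecific binding defined with […] unlabelled PGD₂. IC50 reported.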

[2] = target: T2, Prostaglandin D2 receptor 2 (Homo sapiens) (UniProt Q9Y5Y4); assay: Antagonist activity at human CRTH2 receptor expressed in HEK285-7 cells assessed as inhibition of beta arrestin translocation by bioluminescence resonance energy transfer assay relative to control; type: functional, cell-based
T2 sequence (whole entry): T1 sequence (Q9Y5Y4 whole entry)
Outline: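 Same BRET2 β-arrestin2 translocation format in CRTH2-transfected HEK385-7 cells: 5 min antagonist preincubation, then PGD₂ at about 75–80% of maximal agonist efficacy for 5 min, DeepBlueC coelenterazine, 515/400 nm ratio. Value is antagonist efficacy expressed as percent.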

[3] = target: T1, Prostaglandin D2 receptor 2; assay: Antagonist activity at human CRTH2 receptor expressed in HEK285-7 cells assessed as inhibition of beta arrestin translocation by bioluminescence resonance energy transfer assay; type: functional, cell-based
Outline: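 BRET2 readout in HEK385-7 cells transfected with CRTH2 (GFP2-β-arrestin2 acceptor, receptor-Rluc donor). Cells preincubated with antagonist 5 min with shaking, then PGD₂ added at a level eliciting about 75–80% of maximal agonist response, 5 min more. DeepBlueC coelenterazine injected; emission read 5 s later at 400 and 515 nm; signal = 515/400 ratio. IC50 derived.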

Structure (SMILES) | IC50 [1] [nM] | Efficacy [2] [%] | IC50 [3] [nM]
CN(C)c1ccc(-c2nc(-c3ccc(Br)cc3)c(CC(=O)O)s2)cc1 | 460 | > 70 | 
O=C(O)Cc1sc(Nc2ccc(Cl)cc2)nc1-c1ccc(F)cc1 | 960 | > 70 | 1900
O=C(O)Cc1sc(Nc2ccccc2)nc1-c1ccccc1 | 350 | > 70 | 1500
CCc1ccc(-c2nc(-c3ccccc3)sc2CC(=O)O)cc1 | 1300 | 50 | 350
O=C(O)Cc1sc(Cc2ccccc2-c2ccccc2)nc1-c1ccc(F)cc1 | 24 | > 70 | 370
O=C(O)Cc1sc(-c2ccc(Oc3ccccc3)cc2)nc1-c1ccc(Cl)cc1 | 93 | > 70 | 1300
O=C(O)Cc1sc(Nc2ccc(F)cc2)nc1-c1ccc(Oc2ccccc2)cc1 | 89 | > 70 | 540
O=C(O)Cc1sc(Cc2ccccc2-c2ccc3c(c2)OCO3)nc1-c1ccc(F)cc1 | 24 | > 70 | 1500
O=C(O)Cc1sc(Cc2ccc(Cl)cc2)nc1-c1ccccc1 | 88 | > 70 | 580
COc1ccc(-c2nc(-c3ccccc3)sc2CC(=O)O)cc1 | 7000 | > 70 | 5000
O=C(O)Cc1sc(Nc2ccc3ccccc3c2)nc1-c1ccc(Oc2ccccc2)cc1 | 94 | 20 | 260
O=C(O)Cc1sc(-c2ccc(F)cc2)nc1-c1ccccc1 | 1500 | > 70 | 3700
COc1ccc(Nc2nc(-c3ccccc3)c(CC(=O)O)s2)cc1 | 940 | > 70 | 1500
O=C(O)Cc1sc(Nc2ccc3ccccc3c2)nc1-c1ccc(Br)cc1 | 220 | > 70 | 370
COc1ccc(-c2nc(-c3ccc(OC)cc3)c(CC(=O)O)s2)cc1 | 4100 | > 70 | 
CC(C)c1ccc(Nc2nc(-c3ccc(Cl)cc3)c(CC(=O)O)s2)cc1 | 1200 | > 70 | 16000
COc1cccc(-c2ccccc2Cc2nc(-c3ccc(F)cc3)c(CC(=O)O)s2)c1 | 40 | > 70 | 390
COc1ccc(-c2ccccc2Cc2nc(-c3ccc(F)cc3)c(CC(=O)O)s2)cc1 | 72 | > 70 | 270
Cc1ccc(Nc2nc(-c3ccc(Cl)cc3)c(CC(=O)O)s2)cc1 | 750 | > 70 | 560
Cc1ccc(Cc2nc(-c3ccccc3)c(CC(=O)O)s2)cc1 | 250 | > 70 | 1800
O=C(O)Cc1sc(Cc2ccccc2Br)nc1-c1ccc(F)cc1 | 700 | > 70 | > 100000
N#Cc1cccc(-c2ccccc2Cc2nc(-c3ccc(F)cc3)c(CC(=O)O)s2)c1 | 340 | > 70 | > 100000
Cc1ccc(-c2nc(-c3ccc(Cl)cc3)sc2CC(=O)O)c(C)c1 | 990 | > 70 | 
O=C(O)Cc1sc(Nc2ccccc2F)nc1-c1ccc(Oc2ccccc2)cc1 | 210 | > 70 | > 100000
O=C(O)Cc1sc(Cc2ccc(Cl)cc2)nc1-c1ccc(Cl)cc1 | 50 | > 70 | 220

Structure (SMILES) | IC50 [1] [nM] | Efficacy [2] [%] | IC50 [3] [nM]
O=C(O)Cc1sc(Nc2ccccc2)nc1-c1ccc(Oc2ccccc2)cc1 | 84 | > 70 | 350
COc1ccccc1Nc1nc(-c2ccc(F)cc2)c(CC(=O)O)s1 | 1500 | > 70 | 2100
COc1ccccc1Nc1nc(-c2ccc(Oc3ccccc3)cc2)c(CC(=O)O)s1 | 49 | > 70 | 480
COc1ccc(-c2nc(-c3ccc(Br)cc3)c(CC(=O)O)s2)cc1 | 390 | > 70 | 
O=C(O)Cc1sc(-c2ccccc2)nc1-c1ccc(Cl)cc1 [FENTIAZAC] | 550 | > 70 | 960
COc1ccc(-c2nc(-c3ccc(Cl)cc3)sc2CC(=O)O)cc1 | 210 | > 70 | 
O=C(O)Cc1sc(Cc2ccccc2)nc1-c1ccc(F)cc1 | 140 | 30 | 180
N#Cc1ccc(-c2ccccc2Cc2nc(-c3ccc(F)cc3)c(CC(=O)O)s2)cc1 | 170 | 30 | 190
O=C(O)Cc1sc(Nc2ccccc2)nc1-c1ccc(F)cc1 | 650 | > 70 | 1300
O=C(O)Cc1sc(Nc2ccccc2Cl)nc1-c1ccc(Oc2ccccc2)cc1 | 130 | > 70 | > 100000
COc1ccc(-c2nc(-c3ccccc3)c(CC(=O)O)s2)cc1 | 820 | > 70 | 1700
O=C(O)Cc1sc(-c2ccc(Cl)cc2)nc1-c1ccccc1 | 990 | > 70 | 1600
COc1ccccc1-c1nc(-c2ccc(Br)cc2)c(CC(=O)O)s1 | 350 | > 70 | 
O=C(O)Cc1sc(Cc2ccc3ccccc3c2)nc1-c1ccc(Cl)cc1 | 41 | > 70 | 570
O=C(O)Cc1sc(Nc2ccc(C(F)(F)F)cc2)nc1-c1ccc(Cl)cc1 | 700 | > 70 | 1100
COc1ccc(-c2nc(Nc3ccccc3)sc2CC(=O)O)cc1 | 1900 | > 70 | 2400
O=C(O)Cc1sc(Cc2ccccc2)nc1-c1ccc(Cl)cc1 | 180 | > 70 | 4100
COc1ccccc1Nc1nc(-c2ccc(Cl)cc2)c(CC(=O)O)s1 | 450 | > 70 | 730
O=C(O)Cc1sc(Cc2ccc(Cl)cc2)nc1-c1ccc(Oc2ccccc2)cc1 | 3.7 | > 70 | 66
O=C(O)Cc1sc(Cc2ccccc2-c2cccc(OC(F)(F)F)c2)nc1-c1ccc(F)cc1 | 160 | > 70 | > 100000
O=C(O)Cc1sc(Nc2ccccc2)nc1-c1ccc(Cl)cc1 | 100 | > 70 | 1300
O=C(O)Cc1sc(Nc2ccc(Cl)cc2)nc1-c1ccc(-c2ccccc2)cc1 | 940 | 20 | 3800
O=C(O)Cc1sc(-c2ccccc2)nc1-c1ccccc1 | 870 | > 70 | 2500
COc1ccc(Cc2nc(-c3ccccc3)c(CC(=O)O)s2)cc1OC | 330 | > 70 | 3800
CCc1ccc(-c2nc(-c3ccccc3OC)sc2CC(=O)O)cc1 | 1400 | > 70 | 
